Experimental data as given in ChEMBL document CHEMBL2429786, “New serotonin 5-HT1A receptor agonists endowed with antinociceptive activity in vivo” (J Med Chem, 2013).
pEC50, pKi: −log10 of the molar value. Calls of active or inactive are those of the source. The calls are words filed in the database; no cut-off is given here.

Key:
Homo sapiens [1] = species on record: Homo sapiens; assay: Displacement of [125I]Tyr11-somatostatin-14 from somatostatin receptor (unknown origin) at 1 uM after 60 mins
[2] = target: T1, Muscarinic acetylcholine receptor M4 (Homo sapiens) (UniProt P08173); assay: Displacement of [3H]-4-DAMP from muscarinic M4 receptor (unknown origin) at 1 uM after 60 mins
T1 sequence (whole entry): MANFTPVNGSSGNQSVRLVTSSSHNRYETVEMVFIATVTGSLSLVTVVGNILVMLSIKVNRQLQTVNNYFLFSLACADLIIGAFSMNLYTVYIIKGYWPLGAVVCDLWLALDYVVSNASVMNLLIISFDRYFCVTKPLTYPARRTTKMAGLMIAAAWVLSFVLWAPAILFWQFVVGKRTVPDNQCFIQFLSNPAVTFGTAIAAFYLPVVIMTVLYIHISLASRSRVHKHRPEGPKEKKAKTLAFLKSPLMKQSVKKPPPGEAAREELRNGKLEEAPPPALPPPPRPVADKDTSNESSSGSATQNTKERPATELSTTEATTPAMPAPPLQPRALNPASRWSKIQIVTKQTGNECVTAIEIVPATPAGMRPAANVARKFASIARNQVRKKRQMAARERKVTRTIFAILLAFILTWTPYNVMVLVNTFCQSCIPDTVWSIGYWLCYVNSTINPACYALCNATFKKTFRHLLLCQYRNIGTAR

[3] = target: T2, Muscarinic acetylcholine receptor M2 (Homo sapiens) (UniProt P08172); assay: Displacement of [3H]AF-DX 384 from muscarinic M2 receptor (unknown origin) at 1 uM after 60 mins
T2 sequence (whole entry): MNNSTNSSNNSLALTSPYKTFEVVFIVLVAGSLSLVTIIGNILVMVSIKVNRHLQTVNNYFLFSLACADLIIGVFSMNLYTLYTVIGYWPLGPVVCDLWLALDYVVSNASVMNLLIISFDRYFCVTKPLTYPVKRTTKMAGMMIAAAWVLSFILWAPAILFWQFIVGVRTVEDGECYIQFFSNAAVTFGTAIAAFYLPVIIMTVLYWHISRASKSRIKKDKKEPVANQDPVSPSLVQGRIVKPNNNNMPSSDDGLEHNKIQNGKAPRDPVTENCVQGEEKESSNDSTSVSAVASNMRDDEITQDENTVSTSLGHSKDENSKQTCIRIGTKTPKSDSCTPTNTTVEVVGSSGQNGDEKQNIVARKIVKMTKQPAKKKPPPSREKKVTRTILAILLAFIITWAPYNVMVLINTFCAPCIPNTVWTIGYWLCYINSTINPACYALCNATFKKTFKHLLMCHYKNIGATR

Homo sapiens [4] = species on record: Homo sapiens; assay: Displacement of [3H]CGP54626 from GABAB receptor (unknown origin) at 1 uM after 120 mins
[5] = target: Cannabinoid receptor 1 (Homo sapiens) (UniProt P21554); assay: Displacement of [3H]CP 55940 from CB1 receptor (unknown origin) at 1 uM after 120 mins
[6] = target: Adrenergic receptor alpha-2 (Homo sapiens) (UniProt P08913+P18825+P18089); assay: Displacement of [3H]RX 821002 from alpha2-adrenergic receptor (unknown origin) at 1 uM after 60 mins
Mus musculus [7] = assay: Toxicity in CD-1 mouse at 3 mg/kg, ip and 30 mg/kg, po; format: organism-based; conditions: in vivo
Mus musculus [8] = assay: Antinociceptive activity in CD-1 mouse assessed as reduction of formalin-induced paw licking activity at 30 mg/kg, po administered 30 mins prior to formalin-challenge measured after 15 to 30 mins; format: functional, organism-based; set-up: dose 30 mg/kg
Mus musculus [9] = assay: Antinociceptive activity in CD-1 mouse assessed as reduction of formalin-induced paw licking activity at 30 mg/kg, po administered 30 mins prior to formalin-challenge measured after 5 mins; format: functional, organism-based; set-up: dose 30 mg/kg
Mus musculus [10] = assay: Antinociceptive activity in CD-1 mouse assessed as reduction of formalin-induced paw licking activity at 3 mg/kg, ip administered 15 mins prior to formalin-challenge measured after 5 mins in presence of 5-HT1A receptor antagonist WAY-100635; format: functional, organism-based; set-up: dose 3 mg/kg
Mus musculus [11] = assay: Antinociceptive activity in CD-1 mouse assessed as reduction of formalin-induced paw licking activity at 3 mg/kg, ip administered 15 mins prior to formalin-challenge measured after 5 mins; format: functional, organism-based; set-up: dose 3 mg/kg
Mus musculus [12] = assay: Antinociceptive activity in CD-1 mouse assessed as reduction of formalin-induced paw licking activity at 3 mg/kg, ip administered 15 mins prior to formalin-challenge measured after 15 to 30 mins; format: functional, organism-based; set-up: dose 3 mg/kg
CYP2D6 = CYP2D6 (Homo sapiens, UniProt P10635); assay: Inhibition of human recombinant microsomal CYP2D6 using {3-[2-(N,N-diethyl-N-methylamino)ethyl]-7-methoxy-4-methylcoumarin} as substrate assessed as remaining activity at 10 uM after 30 mins by spectrofluorimetric analysis relative to control; format: ADME; conditions: read-out: Activity
[13] = Half life in mouse liver microsomes at 1 to 5 uM by HPLC-MS analysis; format: ADME, Microsome
[14] = Intrinsic clearance in human liver microsomes at 1 to 5 uM by HPLC-MS analysis; format: ADME, Microsome; conditions: read-out: CLH
Outline: (§1)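 Incubation mixtures pre-equilibrated at 37 °C with NADPH and MgCl2, then rat or human liver microsomes added to start the reaction. Aliquots were withdrawn and quenched at several time points, and percent parent remaining was measured by HPLC-MS and plotted against time. t1/2 was taken from the slope of peak area over time and used to calculate CLint.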

[15] = Intrinsic clearance in Sprague-Dawley rat liver microsomes at 1 to 5 uM by HPLC-MS analysis; format: ADME, Microsome; conditions: read-out: CLH; outline: as §1
Mus musculus [16] = species on record: Mus musculus; assay: Hypothermic activity in Swiss mouse assessed as change in rectal temperature after 60 mins; format: functional; conditions: 1 h, read-out: MED
[17] = target: T3, 5-hydroxytryptamine receptor 1A (Homo sapiens, UniProt P08908); assay: Agonist activity at human 5-HT1A receptor expressed in human HeLa cells assessed as inhibition of forskolin-stimulated cAMP formation after 10 mins by RIA; format: functional, cell-based
T3 sequence (P08908 whole entry): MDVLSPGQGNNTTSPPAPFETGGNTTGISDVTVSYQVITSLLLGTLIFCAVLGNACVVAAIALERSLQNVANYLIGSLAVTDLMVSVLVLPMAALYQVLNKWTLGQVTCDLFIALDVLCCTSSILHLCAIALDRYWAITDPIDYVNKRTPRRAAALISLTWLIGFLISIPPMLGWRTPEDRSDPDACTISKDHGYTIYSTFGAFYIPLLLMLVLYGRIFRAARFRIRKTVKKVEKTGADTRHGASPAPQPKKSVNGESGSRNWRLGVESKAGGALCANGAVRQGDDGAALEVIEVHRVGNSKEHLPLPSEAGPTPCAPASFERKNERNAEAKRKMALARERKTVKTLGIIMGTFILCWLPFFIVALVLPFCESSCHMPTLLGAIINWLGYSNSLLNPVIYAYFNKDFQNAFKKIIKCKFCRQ

[18] = target: 5-hydroxytryptamine receptor 7 (Rattus norvegicus, UniProt P32305); assay: Displacement of [3H]-5-CT from 5-HT7 receptor in Sprague-Dawley rat hypothalamus after 120 mins
[19] = target: 5-hydroxytryptamine receptor 2A (Rattus norvegicus, UniProt P14842); assay: Displacement of [3H]ketanserin from 5-HT2A receptor in Sprague-Dawley rat frontal cortex after 15 mins; format: tissue-based
Sequence of 5-hydroxytryptamine receptor 2A (P14842 whole entry): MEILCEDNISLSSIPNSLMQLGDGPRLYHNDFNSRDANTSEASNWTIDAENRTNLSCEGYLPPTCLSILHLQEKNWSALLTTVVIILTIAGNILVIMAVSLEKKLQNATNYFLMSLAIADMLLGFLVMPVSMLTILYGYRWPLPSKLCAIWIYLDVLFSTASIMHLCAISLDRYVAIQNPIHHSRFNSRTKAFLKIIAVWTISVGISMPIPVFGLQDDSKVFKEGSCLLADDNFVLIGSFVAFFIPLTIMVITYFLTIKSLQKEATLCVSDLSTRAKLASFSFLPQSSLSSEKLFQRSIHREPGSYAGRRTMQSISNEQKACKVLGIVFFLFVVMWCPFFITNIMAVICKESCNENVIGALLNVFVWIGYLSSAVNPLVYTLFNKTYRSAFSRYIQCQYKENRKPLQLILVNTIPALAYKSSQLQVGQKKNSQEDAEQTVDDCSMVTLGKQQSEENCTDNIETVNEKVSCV

Sequence of 5-hydroxytryptamine receptor 7 (P32305 whole entry): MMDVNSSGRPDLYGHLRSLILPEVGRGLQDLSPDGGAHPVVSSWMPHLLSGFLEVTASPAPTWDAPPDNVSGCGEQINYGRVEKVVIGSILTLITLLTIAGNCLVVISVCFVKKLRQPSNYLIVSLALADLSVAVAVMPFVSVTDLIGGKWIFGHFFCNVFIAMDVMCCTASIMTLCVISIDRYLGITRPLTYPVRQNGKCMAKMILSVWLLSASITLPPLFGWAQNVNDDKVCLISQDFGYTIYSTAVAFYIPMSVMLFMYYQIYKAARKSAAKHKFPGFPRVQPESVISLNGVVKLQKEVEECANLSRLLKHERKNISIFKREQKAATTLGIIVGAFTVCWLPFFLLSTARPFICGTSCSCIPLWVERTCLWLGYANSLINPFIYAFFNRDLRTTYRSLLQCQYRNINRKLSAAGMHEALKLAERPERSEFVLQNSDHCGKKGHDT
Sequence of Cannabinoid receptor 1 (Homo sapiens) (P21554 whole entry): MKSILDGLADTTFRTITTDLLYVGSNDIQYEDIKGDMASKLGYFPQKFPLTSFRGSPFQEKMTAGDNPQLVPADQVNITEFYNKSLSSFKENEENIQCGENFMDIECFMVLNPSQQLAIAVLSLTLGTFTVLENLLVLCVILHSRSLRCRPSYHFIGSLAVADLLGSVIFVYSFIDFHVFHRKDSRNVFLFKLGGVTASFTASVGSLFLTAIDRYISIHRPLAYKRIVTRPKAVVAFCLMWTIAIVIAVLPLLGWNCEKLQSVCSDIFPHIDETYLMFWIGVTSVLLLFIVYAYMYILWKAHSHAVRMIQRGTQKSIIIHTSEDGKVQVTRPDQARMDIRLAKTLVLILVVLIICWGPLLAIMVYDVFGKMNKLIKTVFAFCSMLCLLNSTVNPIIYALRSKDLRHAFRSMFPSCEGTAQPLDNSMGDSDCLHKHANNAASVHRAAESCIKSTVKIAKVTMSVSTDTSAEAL
Sequence of CYP2D6 (P10635 whole entry): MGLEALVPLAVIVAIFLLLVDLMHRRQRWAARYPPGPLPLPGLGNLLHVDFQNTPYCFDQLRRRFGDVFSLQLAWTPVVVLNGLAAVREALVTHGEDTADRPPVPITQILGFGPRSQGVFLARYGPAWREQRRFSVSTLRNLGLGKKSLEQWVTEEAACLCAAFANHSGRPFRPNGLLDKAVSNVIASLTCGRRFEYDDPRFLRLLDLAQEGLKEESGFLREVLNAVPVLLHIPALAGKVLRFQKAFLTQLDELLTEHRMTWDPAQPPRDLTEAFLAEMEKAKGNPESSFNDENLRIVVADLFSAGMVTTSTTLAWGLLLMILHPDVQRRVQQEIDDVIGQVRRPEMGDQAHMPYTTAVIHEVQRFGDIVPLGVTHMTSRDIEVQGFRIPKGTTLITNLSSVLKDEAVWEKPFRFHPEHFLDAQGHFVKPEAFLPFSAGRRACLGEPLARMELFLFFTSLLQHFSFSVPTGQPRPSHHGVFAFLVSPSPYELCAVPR

inhibition (Homo sapiens [1]): inactive
inhibition [2]: inactive
inhibition [3]: inactive
inhibition (Homo sapiens [4]): inactive
inhibition [5]: inactive
inhibition [6]: inactive
activity at 0.5 h, 10 µM (CYP2D6): 18%
half-life at up to 5 µM [13]: 29.5 min
CLint scaled at up to 5 µM [14]: 3.5 mL/min/kg
CLint scaled at up to 5 µM [15]: 107 mL/min/kg
pEC50 [17]: 7.72
pKi [18]: 7.77
pKi [19]: < 6.00
Compound: CCOc1ccccc1OCCNCCCCN1C(=O)C2CCCN2C1=O.Cl (stereo not given)
Activity (Mus musculus [7]): Non-toxic
Activity (Mus musculus [8]): Active
Activity (Mus musculus [9]): Active
Activity (Mus musculus [10]): inactive
Activity (Mus musculus [11]): Active
Activity (Mus musculus [12]): Active
minimal effective dose (Mus musculus [16]): 0.875 mg/kg
